In series [1] the test system is T. vaginalis. The note with it: cited from earlier work.
The test system of series [2] is Human Embryonic Kidney (HEK) cells. The experiment in a line: Toxicity against Human Embryonic Kidney. It counts as cell-based. The note with it: for S.I. (Selectivity Index): HEK versus T. vaginalis.
The test system of series [3] is T. vaginalis trophozoites of the metronidazole-sensitive strain G3. The experiment in a line: Resorufin-based drug sensitivity assay. The note with it: for EC50: Trichomonas vaginalis. It counts as cell-based, Trichomonas vaginalis.
The conditions of series [4]: mouse models of Chagas' disease; cited from earlier work.
For series [5], the system named is T. vaginalis. The experiment in a line: Fluorescence microscopy. It counts as cell-based, Trichomonas vaginalis. The note with it: 2×EC50. In outline: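 Samples from the growth-curve cultures, taken at 8-h intervals, were centrifuged twice at 2600 × g for 10 min at 4 °C, with a PBS pH 7.4 wash in between. Cells were air-dried 30 min on poly-L-lysine slides, fixed 15 min in 4% paraformaldehyde/PBS, washed, and mounted in antifade medium with DAPI. Nuclear volumes were measured from Z-stacks. Cultures were passaged at 24 h to 1.32×10^5 cells/mL.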

The subject of series [6] is T. foetus D1 trophozoites. The experiment in a line: Murine model of vaginal trichomonad infection. It counts as in vivo, BALB/c mice. In a few lines:
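Freshly weaned (21–24 days) female BALB/c mice were infected intravaginally with 10^6 mid-log T. foetus D1 trophozoites in 5 µL growth medium. One day later they received five doses over three days (1 on day 1, 2 on each of days 2 and 3). Doses were either oral gavage of 25 mg/kg per dose as a suspension in 1% hypromellose, 50 µL, or intravaginal 50 µg in 5 µL; controls received solvent. Live trophozoites in 30 µL PBS vaginal washes were counted in a chamber on day 4.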

For the next series, the system named is T. foetus strain D1. In words: In vitro activity against T. foetus. It counts as cell-based, Tritrichomonas foetus.
Series [7] has as its system T. vaginalis strain F1623. The experiment in a line: In vitro activity against T. vaginalis F1623. It counts as cell-based, Trichomonas vaginalis. The note with it: T. vaginalis strain F1623, same assay as T. foetus.
For series [8], the system named is T. vaginalis trophozoites. In words: Growth curve assay. It counts as cell-based, Trichomonas vaginalis. The note with it: 2×EC50, continuous exposure 56 h, passage after 24 h.
Setting [9] is: Homo sapiens, HEK293, read-out: EC50 HEK.
Setting [10] is: read-out: EC50 T. vaginalis, resorufin assay, 24 h + 2 h, 2% O2/98% N2, average of at least 3 independent determinations and SD.
Setting [11] is: read-out: EC50 HEK, HEK cells, average of at least 3 independent determinations and SD.

Entries after “also recorded” stand apart in the source; their conditions may differ. Read-outs that look alike come from different tables or passages of the source.

Consider 2-F, 2’-deoxyadenosine, for which, in the series on T. vaginalis [1], the antitrichomonal activity is listed as ~100 nM. As to 2’-F,2’-deoxyadenosine, in the series with T. vaginalis [1], the antitrichomonal efficacy result is on record as “substantial antitrichomonal efficacy”. On to `Nc1ncnc2c1ncn2[C@@H]1O[C@H](CO)[C@@H](O)[C@@H]1F` [2’-deoxy-2’-fluoroarabinoadenosine], for which the antitrichomonal efficacy entry in the series on T. vaginalis [1] was “substantial antitrichomonal efficacy”. For `Nc1nc(F)nc2nc[nH]c12` [Compound 2-F-adenine, 2-F-adenine], in the series with T. vaginalis [1], the antitrichomonal activity is ~100 nM. Regarding `Nc1ncnc2c1c(-c1ccc(Cl)c(Cl)c1)cn2[C@@H]1O[C@H](CO)[C@@H](O)[C@H]1O` [FH3147, 7-deaza,7-(3,4-dichlorophenyl)adenosine], in series [2], the “S.I. (Selectivity Index)” value is >10,000. For the same molecule, the results for the EC50 in series [2] (setting [9]) and in series [3] (setting [10]) were > 200 µM and 0.029 ± 0.003 µM, respectively. Moreover, the “in vitro anti-T. vaginalis activity (EC50) described in words” value (“in vitro anti-T. vaginalis activity” for short) in series [3] is reported as “double-digit nanomolar”.

With `Nc1ncnc2c1c(-c1ccccc1F)cn2[C@@H]1O[C@H](CO)[C@@H](O)[C@H]1O` [FH7435], in series [2] (setting [11]), the EC50 was > 200 µM. Consider `Nc1ncnc2c1c(-c1cccc(Cl)c1)cn2[C@@H]1O[C@H](CO)[C@@H](O)[C@H]1O` [FH8459], for which, in series [2] (setting [11]), the EC50 is > 200 µM.

With `Nc1ncnc2c1c(-c1cc(Cl)cc(Cl)c1)cn2[C@@H]1O[C@H](CO)[C@@H](O)[C@H]1O` [FH8460], the EC50 in series [2] (setting [11]) is > 200 µM. As for `Nc1ncnc2c1c(-c1ccccc1)cn2[C@@H]1O[C@H](CO)C[C@H]1O` [FH8480], in series [3], the “in vitro anti-T. vaginalis activity” value is “low micromolar”. Consider `Cc1ccc(-c2cn([C@@H]3O[C@H](CO)C[C@H]3O)c3ncnc(N)c23)cc1` [FH8481], for which the EC50 in series [2] (setting [11]) is > 200 µM. For the same molecule, the “in vitro anti-T. vaginalis activity” value in series [3] is recorded as “low micromolar”. As for `COc1ccc(-c2cn([C@@H]3O[C@H](CO)C[C@H]3O)c3ncnc(N)c23)cc1` [FH8494], the EC50 in series [2] (setting [11]) was > 200 µM. Turning to `Nc1ncnc2c1c(-c1ccc(Cl)cc1)cn2[C@@H]1O[C@H](CO)C[C@H]1O` [FH8512], in series [4], the “ill effects on the animals” value is recorded as “without any apparent ill effects”. Moreover, the EC50 in series [2] (setting [11]) is > 200 µM.

As to `Nc1ncnc2c1c(-c1ccc(Cl)c(Cl)c1)cn2[C@@H]1O[C@H](CO)C[C@H]1O` [FH8513], in [2] (setting [11]), the EC50 is > 200 µM. As to `CC(C)c1ccc(-c2cn([C@@H]3O[C@H](CO)C[C@H]3O)c3ncnc(N)c23)cc1` [FH9574], the EC50 in series [2] (setting [11]) came to 94 ± 9 µM.

`Nc1ncnc2c1c(-c1ccc3ccccc3c1)cn2[C@@H]1O[C@H](CO)C[C@H]1O` [FH9575]: the EC50 in [2] (setting [11]) was found to be 44 ± 5 µM. In the case of `Nc1ncnc2c1c(-c1ccc(C(F)(F)F)cc1)cn2[C@@H]1O[C@H](CO)C[C@H]1O` [FH9576], the EC50 in series [2] (setting [11]) came to 148 ± 22 µM. Moreover, the “cell morphology / nuclei (DAPI)” value with T. vaginalis [5] (16 h continuous incubation) was “cells still looked normal at 16 h”. For the molecule `Nc1ncnc2c1c(-c1ccc(OC(F)(F)F)cc1)cn2[C@@H]1O[C@H](CO)C[C@H]1O` [FH9577], the “cell morphology / nuclei (DAPI)” value in the series with T. vaginalis [5] (16 h continuous incubation) is “looked healthy at 16 h”; in the series with T. vaginalis [5] (24 h continuous incubation), “clearly displayed multiple nuclei at 24 h”. Regarding `Nc1ncnc2c1c(-c1ccc(Cl)cc1Cl)cn2[C@@H]1O[C@H](CO)C[C@H]1O` [FH9581], the EC50 in series [2] (setting [11]) is > 200 µM. As to `Nc1ncnc2c1c(-c1ccc([N+](=O)[O-])cc1)cn2[C@@H]1O[C@H](CO)C[C@H]1O` [FH9582], the EC50 in [2] (setting [11]) was > 200 µM. Still for that read-out and setting: the same measure for `Nc1ncnc2c1c(-c1cccc(Cl)c1)cn2[C@@H]1O[C@H](CO)C[C@H]1O` [FH10641]: > 200 µM. In the case of `Cc1ccc(-c2cn([C@@H]3O[C@H](CO)C[C@H]3O)c3ncnc(N)c23)cc1Cl` [FH10644], the EC50 in [2] (setting [11]) came to 94 ± 9 µM. Turning to `COc1ccc(-c2cn([C@@H]3O[C@H](CO)C[C@H]3O)c3ncnc(N)c23)cc1Cl` [FH10645], the EC50 in series [2] (setting [11]) is > 200 µM.

With `CCc1ccc(-c2cn([C@@H]3O[C@H](CO)C[C@H]3O)c3ncnc(N)c23)cc1` [FH10647], the EC50 in [2] (setting [11]) was 133 ± 2 µM. On the same count and under the same terms, the same measure for `Cc1cc(-c2cn([C@@H]3O[C@H](CO)C[C@H]3O)c3ncnc(N)c23)ccc1Cl` [FH10648]: 146 ± 13 µM; for `COc1cc(-c2cn([C@@H]3O[C@H](CO)C[C@H]3O)c3ncnc(N)c23)ccc1Cl` [FH10649]: 178 ± 6 µM. With `Cc1ccc(-c2cn([C@@H]3O[C@H](CO)C[C@H]3O)c3ncnc(N)c23)cc1C` [FH10653], the EC50 in series [2] (setting [11]) is 168 ± 19 µM. For the molecule `Nc1ncnc2c1c(C1CCCCC1)cn2C1OC(CO)CC1O` (stereo not drawn) [FH10669], the “in vitro anti-T. vaginalis activity” value in [3] is on record as “very weak activity”. In the case of `Nc1ncnc2c1c(-c1ccc(F)cc1)cn2[C@@H]1O[C@H](CO)C[C@H]1O` [FH10680], in series [2] (setting [11]), the EC50 is > 200 µM. Also, the “in vitro anti-T. vaginalis activity” value in series [3] was “low micromolar”. On to `Nc1ncnc2c1c(-c1ccc(F)c(Cl)c1)cn2[C@@H]1O[C@H](CO)C[C@H]1O` [FH10681], for which the EC50 in series [2] (setting [11]) was > 200 µM. `Nc1ncnc2c1c(-c1ccc(F)c(F)c1)cn2[C@@H]1O[C@H](CO)C[C@H]1O` [FH10682]: the EC50 in series [2] (setting [11]) is > 200 µM.

Take `Nc1ncnc2c1c(-c1ccc(Cl)c(F)c1)cn2[C@@H]1O[C@H](CO)C[C@H]1O` [FH10683]: in [2] (setting [11]), the EC50 stood at 151 ± 1 µM.

Regarding `Nc1ncnc2c1c(-c1ccc(C(F)(F)F)cc1)cn2[C@@H]1O[C@H](CO)[C@@H](O)[C@H]1O` [FH11704], the EC50 in series [2] (setting [11]) was > 200 µM. Turning to `Cc1ccc(-c2cn([C@@H]3O[C@H](CO)[C@@H](O)[C@H]3O)c3ncnc(N)c23)cc1C` [FH13820], the EC50 in [2] (setting [11]) is > 200 µM.

Regarding `Nc1ncnc2c1c(-c1ccc(F)cc1)cn2[C@@H]1O[C@H](CO)[C@@H](O)[C@H]1O` [MS1001], the EC50 in series [2] (setting [11]) was > 200 µM. For `Nc1ncnc2c1c(-c1ccccc1)cn2[C@@H]1O[C@H](CO)[C@@H](O)[C@H]1O` [TH1004, 7-deaza-7-phenyladenosine], the “S.I. (Selectivity Index)” value in [2] is given as >465. In addition, the results for the EC50 in series [2] (setting [9]) and in series [3] (setting [10]) were > 200 µM and 0.44 ± 0.059 µM, respectively. In addition, in the series on T. vaginalis [5] (24 h continuous incubation), the “cell morphology / nuclei (DAPI)” value was “the cell membrane appears to be disintegrating and multiple nuclei are present in some cells”. With `Cc1ccc(-c2cn([C@@H]3O[C@H](CO)[C@@H](O)[C@H]3O)c3ncnc(N)c23)cc1` [TH1011], the EC50 in [2] (setting [11]) is > 200 µM. Moreover, the “in vitro anti-T. vaginalis activity” value in [3] was “double-digit nanomolar”.

In the case of `Nc1ncnc2c1c(-c1ccc(Cl)cc1)cn2[C@@H]1O[C@H](CO)[C@@H](O)[C@H]1O` [TH1012], the “ill effects on the animals” value in [4] is recorded as “without any apparent ill effects”. Further, the EC50 in series [2] (setting [11]) was > 200 µM; with T. foetus strain D1 it was 13.9 µM; in series [7] it was 0.18 µM. Moreover, the “cell morphology / nuclei (DAPI)” value with T. vaginalis [5] (24 h continuous incubation) is reported as “displayed multiple nuclei at 24 h”. The “adverse effects during the treatment period” value in [6] (oral 5×25 mg/kg or topical 1%, 25 mg/kg) is given as “No adverse effects were observed; also recorded: without any apparent ill effects”. Also, the “effect on infection (live trophozoites in vaginal washes on day 4)” value in [6] (topical intravaginal, 1% (50 μg per dose), five doses over three days) is on record as “almost complete eradication of the infection; also recorded: almost completely eradicated the T. foetus infection; also recorded: strongly inhibited T. foetus infection in mice”. Besides, the “in vitro anti-T. vaginalis activity” value in [3] is on record as “double-digit nanomolar”. Turning to `COc1ccc(-c2cn([C@@H]3O[C@H](CO)[C@@H](O)[C@H]3O)c3ncnc(N)c23)cc1` [TH1013], the EC50 in [2] (setting [11]) was > 200 µM. With `Nc1ncnc2c1ncn2[C@@H]1O[C@H](CO)[C@@H](O)[C@@H]1O` [adenine arabinoside], the antitrichomonal efficacy result in the series with T. vaginalis [1] is given as “substantial antitrichomonal efficacy”. As to `Cc1ncc([N+](=O)[O-])n1CCO` [metronidazole, reference compound], in series [8], the “effect on T. vaginalis growth” value was “managed a modest amount of growth before arrest and population decline”. Moreover, the EC50 in series [3] (BD pouch bags incubation, n=16) was 0.26 ± 0.02 µM; in series [3] (confirmation experiments, n=9, unit inferred), 0.53 ± 0.1 µM; in series [3] (in-pod incubation, n=16), 0.28 ± 0.02 µM; in series [3] (introduction, hit criterion), ~0.3 µM.

Values taken from PMC9586919 (ACS infectious diseases, 2021).
